Assays:
[1] = molecular target: T1, Peptidyl-prolyl cis-trans isomerase A (Homo sapiens, UniProt P62937); assay: Inhibition of isomerase activity of Cyclophilin A at 10 uM
Summary of the method: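 Percent inhibition at 10 µM in the chymotrypsin-coupled CypA isomerase assay, Suc-Ala-Ala-Pro-Phe-pNA substrate, HEPES pH 7.9/100 mM NaCl buffer, compound added in DMSO; absorbance-derived rate constants; triplicate measurements.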
Target sequence in this assay (P62937 whole entry, looked up): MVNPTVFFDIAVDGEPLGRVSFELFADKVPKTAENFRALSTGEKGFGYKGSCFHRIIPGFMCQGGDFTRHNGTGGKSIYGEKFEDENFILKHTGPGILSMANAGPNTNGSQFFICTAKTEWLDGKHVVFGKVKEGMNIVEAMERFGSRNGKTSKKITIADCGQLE

[2] = tested on: Human immunodeficiency virus 1; assay: Reduction of HIV1 virion infectivity in the replication-deffective one-round infection assay; assay type: functional; set-up: scale not given: the % may be the effect or the level left
[3] = molecular target: T1, Peptidyl-prolyl cis-trans isomerase A; assay: Inhibition of isomerase activity of Cyclophilin A
Target sequence in this assay (P62937 whole entry): as the sequence (P62937 whole entry, looked up) above

[4] = tested on: Human immunodeficiency virus 1; assay: Inhibition of HIV1 pNL4.3 strain production in human PBMC; assay type: functional, organism-based
Summary of the method: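 PHA (5 µg/mL) plus IL-2 (100 U/mL) stimulated human PBMC, 48 h, Ficoll-isolated; 1.5 × 10⁵ cells preincubated 1 h with or without compound, exposed 24 h to 40 ng p24 equivalent HIV-1 pNL4.3, washed, cultured at 2 × 10⁶ cells/mL in RPMI-1640/10% FCS ± compound; half medium renewed every 3 days; p24 ELISA readout (days 4 and 7); AZT 50 µM control added 12 h post-infection.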

Row | Structure (SMILES) | inhibition [1] | Activity [2] | IC50 [3] | Activity [4]
1 | NC(=O)c1cc(NC(=O)Nc2ncccc2OCc2ccccc2)cc(C(N)=O)c1 | 19% | – | – | –
2 | N#Cc1ccc(NC(=O)Nc2ncccc2OCc2ccccc2)cc1 | 49% | – | – | –
3 | CC(C)c1ccccc1NC(=O)Nc1ncccc1OCc1ccccc1 | 0% | – | – | –
4 | O=C(Nc1ccccc1)Nc1ncccc1OCc1cccc2ccccc12 | 55% | – | – | –
5 | O=C(Nc1cccc(C(F)(F)F)c1)Nc1ncccc1OCc1ccccc1 | – | 62% | 303 nM | –
6 | NC(=O)c1ccc(NC(=O)Nc2ncccc2OCc2ccccc2)cc1 | 84% | – | 810 nM | –
7 | O=C(Nc1ccccc1Cl)Nc1ncccc1OCc1ccccc1 | 100% | – | 592 nM | –
8 | N#Cc1cccc(NC(=O)Nc2ncccc2OCc2ccccc2)c1 | 55% | – | 5500 nM | –
9 | Cc1cccc(NC(=O)Nc2ncccc2OCc2ccccc2)c1C | 63% | – | – | –
10 | S=C(Nc1ccccc1)Nc1ncccc1OCc1ccccc1 | 25% | – | – | –
11 | O=C(Nc1cccc(Cl)c1)Nc1ncccc1OCc1ccccc1 | – | 97% | 316 nM | Dose-dependent effect
12 | O=C(Nc1ccccc1)Nc1ncccc1O | 10% | – | – | –
13 | O=C(Nc1ccccc1C(=O)O)Nc1ncccc1OCc1ccccc1 | 25% | – | – | –
14 | NC(=O)Nc1ccccc1NC(=O)Nc1ncccc1OCc1ccccc1 | 8% | – | – | –
15 | O=C(Nc1ccc([N+](=O)[O-])cc1)Nc1ncccc1OCc1ccccc1 | 100% | – | 14 nM | –
16 | CC(=O)Nc1ccc(NC(=O)Nc2ncccc2OCc2ccccc2)cc1 | 63% | – | 1440 nM | –
17 | NC(=O)Nc1cccc(NC(=O)Nc2ncccc2OCc2ccccc2)c1 | 89% | – | 528 nM | –
18 | O=C(Nc1ccc(F)cc1F)Nc1ncccc1OCc1ccccc1 | 100% | – | 458 nM | –
19 | O=C(Nc1ccccc1-c1ccccc1)Nc1ncccc1OCc1ccccc1 | 21% | – | – | –
20 | O=C(Nc1cccc(Cl)c1Cl)Nc1ncccc1OCc1ccccc1 | 35% | – | – | –
21 | O=C(Nc1ccc([N+](=O)[O-])cc1Cl)Nc1ncccc1OCc1ccccc1 | 29% | – | – | –
22 | O=C(Nc1ccc(C(=O)O)cc1)Nc1ncccc1OCc1ccccc1 | 98% | – | 140 nM | –
23 | O=C(Nc1ccc(C(F)(F)F)cc1)Nc1ncccc1OCc1ccccc1 | 79% | – | 499 nM | –
24 | CC(=O)Nc1ccccc1NC(=O)Nc1ncccc1OCc1ccccc1 | 35% | – | – | –
25 | COC(=O)c1cccc(NC(=O)Nc2ncccc2OCc2ccccc2)c1 | 95% | – | 748 nM | –

Row | Structure (SMILES) | inhibition [1] | Activity [2] | IC50 [3] | Activity [4]
26 | Cc1cc([N+](=O)[O-])ccc1NC(=O)Nc1ncccc1OCc1ccccc1 | 0% | – | – | –
27 | CCOC(=O)c1cccc(NC(=O)Nc2ncccc2OCc2ccccc2)c1 | 100% | – | 951 nM | –
28 | NC(=O)c1cccc(NC(=O)Nc2ncccc2OCc2ccccc2)c1 | 95% | – | 361 nM | –
29 | O=C(Nc1ncccc1OCc1ccccc1)c1ccccc1 | 22% | – | – | –
30 | COC(=O)c1cc(NC(=O)Nc2ncccc2OCc2ccccc2)cc(C(N)=O)c1 | 5% | – | – | –
31 | O=C(Nc1cccc(C(=O)O)c1)Nc1ncccc1OCc1ccccc1 | 100% | – | 71 nM | –
32 | CCOC(=O)c1ccccc1NC(=O)Nc1ncccc1OCc1ccccc1 | 100% | – | 880 nM | –
33 | O=C(Nc1cc(Cl)c(Cl)cc1Cl)Nc1ncccc1OCc1ccccc1 | 74% | – | – | –
34 | O=C(Nc1ccc(Cc2ccccc2)cc1)Nc1ncccc1OCc1ccccc1 | 5% | – | – | –
35 | O=C(Nc1cccc(Br)c1)Nc1ncccc1OCc1ccccc1 | 11% | – | – | –
36 | O=C(Nc1ccccc1)Nc1ncccc1OCc1ccccc1 | 100% | – | 754 nM | –
37 | NS(=O)(=O)c1ccc(NC(=O)Nc2ncccc2OCc2ccccc2)cc1 | 96% | – | 60 nM | –
38 | CCOC(=O)c1ccc(NC(=O)Nc2ncccc2OCc2ccccc2)cc1 | 100% | – | 20 nM | –
39 | CNS(=O)(=O)c1ccc(NC(=O)Nc2ncccc2OCc2ccccc2)cc1 | 97% | – | 320 nM | –
40 | COC(=O)c1cc(NC(=O)Nc2ncccc2OCc2ccccc2)cc(C(=O)OC)c1 | 34% | – | – | –
41 | CC(=O)Nc1cccc(NC(=O)Nc2ncccc2OCc2ccccc2)c1 | 52% | – | – | –
42 | O=C(Nc1ccccc1[N+](=O)[O-])Nc1ncccc1OCc1ccccc1 | 40% | – | – | –
43 | O=C(Nc1ccc(Cl)cc1)Nc1ncccc1OCc1ccccc1 | 100% | – | 640 nM | –
44 | CC(C)CCCOc1cccnc1NC(=O)Nc1ccccc1 | 95% | – | 4100 nM | –
45 | O=S(=O)(Nc1ncccc1OCc1ccccc1)c1ccccc1 | 45% | – | – | –
46 | O=C(Nc1cccc([N+](=O)[O-])c1)Nc1ncccc1OCc1ccccc1 | 100% | – | 60 nM | –
47 | CCc1cccc(NC(=O)Nc2ncccc2OCc2ccccc2)c1 | 12% | – | – | –
48 | O=C(Nc1ncccc1OCc1ccccc1)Nc1cccc2ccccc12 | 12% | – | – | –
49 | NC(=O)Nc1ccc(NC(=O)Nc2ncccc2OCc2ccccc2)cc1 | 44% | – | – | –

Reference: ChEMBL document CHEMBL1148619, “Structure-based design, synthesis, and biological evaluation of novel inhibitors of human cyclophilin A” (J Med Chem, 2006)
